# Assay: Toxicity liver stage against HepG2, at 10uM
# Format: cell-based
# Set-up: test concentration 10 uM, cell line HepG2-A16-CD81EGFP
# Conditions: human, HepG2-A16-CD81EGFP cells; read-out: INHIBITION
# Summary of the method: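 Uninfected HepG2-A16-CD81EGFP cells, 3 × 10^3 per well, 1536-well, plated on prespotted compound at 10 μM final, parasite-free screening media added to match infected plates; puromycin 10 μM positive, DMSO 0.5% negative; run in parallel with 48 h PbLuc assay at 37 °C, 5% CO2; viability by CellTiter-Glo luminescence, normalized to controls.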
row,SMILES,cytotoxicity at 10 µM
1,Cc1n[nH]c(C)c1CC(=O)NCc1ccccc1Cl,9.87%
2,CCOc1cc(CNc2nnn(C)n2)ccc1OCc1ccc(Cl)cc1,6.04%
3,CCN(CC)CCNC(=O)CCc1c(C)nn(-c2ccc(Cl)cc2)c1C,-5.93%
4,O=C1CSC(c2ccsc2)c2c(n(C3CCCC3)[nH]c2=O)N1 (stereo unspecified),-11.6%
5,COCCn1ccc2c(C(=O)NC3CN4CCC3CC4)cccc21 (stereo unspecified),-51.6%
6,COc1cn(CC(N)=O)c(CSc2nccc(C)n2)cc1=O,-12.1%
7,N#Cc1cccnc1OC1CCN(S(=O)(=O)c2ccc(F)c(Cl)c2)CC1,6.27%
8,Cc1nc(N(C)C)nc(C)c1NC(=O)c1ccccc1F,41.7%
9,CC(=O)NCc1noc2c1CN(Cc1ccsc1)CC2,-3.21%
10,Cc1ccc(NC(=O)c2nc3c(s2)CCCN3C(C)C)cn1,0.93%
11,Cc1cc(=O)n(CC(=O)NC(C)C)c(Nc2ccc(F)c(C)c2)n1,7.97%
12,CC(=O)Cn1nc(-c2ccccc2F)ccc1=O,0.477%
13,CN(c1ncc(C(=O)NCc2ccccc2)c(N)n1)C1CCCCC1,-4.31%
14,Cc1ccc(C)c(-c2csc(N)c2C#N)c1,5.47%
15,CCCn1c(NCCc2ccccc2)nc2c(C)nn(C)c2c1=O,66.4%
16,CC(C)CN1CCN(C(=O)c2[nH]nnc2Nc2ccccc2F)CC1,18.7%
17,Cc1ccnn1CC(=O)Nc1cc(-c2ccncc2)[nH]n1,-4.34%
18,Cc1cnc(Nc2cccc(C3CCCN3Cc3cn(C)nc3C)n2)s1 (stereo unspecified),13.2%
19,Cn1ccnc1-c1nc(NC2CCCC2)ncc1-c1cccc(F)c1,14.1%
20,Cn1cc(CN2CCCCC2c2ccc(-c3cccc(F)c3)nc2)cn1 (stereo unspecified),6.77%
21,O=C(COc1ccccc1F)N1CCCCC1c1ccn2ccnc2n1 (stereo unspecified),-8.52%
22,O=C(c1cncs1)N1CCC(Cc2cnc3[nH]ccc3c2)CC1,-3.94%
23,Cc1ccccc1-c1cncc(C2CCN(C3CCOCC3)CC2)n1,-2.81%

row,SMILES,cytotoxicity at 10 µM
1,O=C(C1CCCC1)N1CCCC(c2cccc(-n3ccnc3)n2)C1 (stereo unspecified),-5.52%
2,c1ccc(C2=NOC3(CCN(Cc4c[nH]c5ccccc45)CC3)C2)cc1,3.93%
3,NCCC(=O)N1CCC2(CC1)CN(C(=O)Cc1ccc(Cl)cc1)CCO2,2.24%
4,Cc1cc(C(=O)NCC(F)(F)F)c2c(C3CCNCC3)noc2n1,10.4%
5,Cc1ccc(-n2nnnc2SCN2CCCCC2=O)cc1C,-46.6%
6,Cc1cnn(CC2CN(c3ncnc4c3CCC4)CCO2)c1 (stereo unspecified),56.5%
7,COC(=O)NCC(=O)N1CCC(c2cc3ccccc3[nH]2)CC1,-8.55%
8,CC(C)COc1cncc(NCc2nnc3ccccn23)n1,13.1%
9,CC(Cc1cccc(Cl)c1)NC(=O)NCc1ncnn1C (stereo unspecified),8.52%
10,CC(c1ccc(F)cc1F)N1CCN(CCN2CCCC2=O)CC1 (stereo unspecified),-5.61%
11,Cc1cnn(C2CCCN(C(=O)c3cc[nH]n3)C2)c1 (stereo unspecified),-18.3%
12,COc1ccc(C2CCN(CCCC#N)CC2)cc1,-9.89%
13,O=C(NCc1nnc2ccccn12)N1CCOC(c2cccs2)C1 (stereo unspecified),1.64%
14,CC(C)c1ncc2c(n1)CN(c1ncnc3[nH]ccc13)CC2,-3.28%
15,Cc1nc(C)c(S(=O)(=O)NC(=O)c2ccoc2)s1,-6.91%
16,N#Cc1ccccc1N1CCCN(CC(=O)Nc2ccccc2Cl)CC1,1.11%
17,Fc1ccc(CNCc2nnc3n2CC(C(F)(F)F)CC3)c(F)c1 (stereo unspecified),0.411%
18,CSc1cc2c(cc1NC(=O)NCCn1ccnc1)OCCO2,-8.28%
19,CCCn1cc(CNCC(c2ccc(C)s2)N2CCOCC2)cn1 (stereo unspecified),-0.248%
20,COc1cc(CNC(C)c2cccc(Cl)c2)cc(OC)c1OC (stereo unspecified),5.02%
21,CCC(CNC(=O)c1ccccc1OC)N1CCc2ccccc2C1 (stereo unspecified),12%
22,CN(CCCc1n[nH]c(N)c1C#N)C(=O)Nc1cc(Cl)cc(Cl)c1,11.1%
23,CN(Cc1ccccc1)CC(C)(C)NC(=O)c1cnccn1,6.95%

row,SMILES,cytotoxicity at 10 µM
1,Cc1cccc(C(C)NCC2CCS(=O)(=O)CC2)c1 (stereo unspecified),-2.67%
2,Cc1noc(OCc2ccc(C#N)cc2)n1,-10.2%
3,OCc1cc2ccccc2nc1NCC1CCN(CC(F)(F)F)C1 (stereo unspecified),-55.7%
4,CCc1noc(C(C)SCCS(C)(=O)=O)n1 (stereo unspecified),5.5%
5,CCNC(=O)N(C)C(c1cccnc1)C(C)C (stereo unspecified),-10.2%
6,CSCc1cc(F)ccc1CNCc1ncc[nH]1,11.5%
7,CN1CCN(c2ccccc2NC(=O)NCCc2ccccc2)CC1,-4.63%
8,CC(NCc1cccs1)c1ccc(OCc2nccn2C)cc1 (stereo unspecified),-7.88%
9,CC1CN(C(=O)c2cscn2)c2ccccc2S1 (stereo unspecified),6.43%
10,Cc1ncc2c(n1)CCCC2NC(=O)c1ccccc1Cn1cncn1 (stereo unspecified),-24.4%
11,CC(C)CC(C)N(C)C(=O)CCn1cccn1 (stereo unspecified),0.395%
12,Cc1oncc1C(=O)N1CC[C@H]2[C@H]1CCN2S(C)(=O)=O,-99.4%
13,Cn1ccnc1C(=O)NC[C@@H]1OC[C@H]2CN(S(C)(=O)=O)CC[C@H]21,-99.3%
14,O=C(Cc1ccsc1)N1C[C@H]2CCC[C@@]2(COCc2ccccn2)C1,-102%
15,c1csc(COC[C@H]2CCC[C@]23CN(Cc2ccoc2)CCO3)n1,-67.3%
16,O=c1[nH][nH]cc1-c1ccnc(NCCc2cccc(O)c2)n1,-7.83%
17,Cc1nc2c(c(NCCc3nccs3)n1)CCN(CC1CC1)CC2,-1.38%
18,C[C@@H]1CN(C2CCN(Cc3cnc(-c4cccs4)nc3)CC2)C[C@H](C)O1,-13.7%
19,COCCN(Cc1ccc(C)cc1)Cc1c[nH]cn1,-42.3%
20,CSc1ccc(CN2CCC(CCC(=O)Nc3ccccc3)CC2)cc1,6.8%
21,CC(=O)N[C@H]1CN(S(=O)(=O)N(C)Cc2ccccc2)C[C@@H]1C1CC1,-144%
22,CC(C)c1cc(CN(C)C(=O)C(C)N2CCc3ccccc3C2)no1 (stereo unspecified),4.24%
23,Nc1nc2c(c(NCc3ccc(C(=O)N4CCCC4)cc3)n1)CCCC2,21.1%

row,SMILES,cytotoxicity at 10 µM
1,COc1ccc(Oc2ccc(C(F)(F)F)cn2)cc1CN1CCCC1,-5.62%
2,CC(Oc1ccc2c(c1)OCO2)C(=O)N1CCC(N2CCOCC2)CC1 (stereo unspecified),-13.5%
3,COc1ccc(C(=O)C2CCCN(Cc3ccncc3)C2)cc1OC (stereo unspecified),-0.677%
4,COCCN(C)C(=O)c1ccccc1-n1cccn1,-4.57%
5,CCn1cc(CN2CCC(N3CCC(O)CC3)CC2)cc1C#N,0.371%
6,CN(Cc1nccs1)C1CCN(c2cccc(-c3cscn3)c2)CC1,-1.26%
7,Cn1ncc2c(N3CCCC4(CCNC4)C3)nc(C(C)(C)C)nc21 (stereo unspecified),-45.8%
8,CCN(CCn1c(=O)oc2ccccc21)CC1CCOCC1,-8.73%
9,COCc1cc(N2CCOC(c3ccc(Cl)c(Cl)c3)C2)ncn1 (stereo unspecified),0.635%
10,CCN(C)S(=O)(=O)NC(C)c1cnc(N(C)C2CCCCC2)nc1C (stereo unspecified),-123%
11,Cc1cc(N2CCC(NC(C)Cc3ccsc3)CC2)nc(N)n1 (stereo unspecified),2.22%
12,CN(C)CCCNC(=O)c1ccc(N(C)S(C)(=O)=O)cc1Cl,-6.3%
13,COCC1(C(=O)N[C@H]2CN(c3nnc(C)s3)C[C@@H]2C2CC2)CCC1,-129%
14,COc1ccc(-n2ncc(C(C)NC3Cc4ccccc4C3)c2C)cc1 (stereo unspecified),-6.32%
15,NCC(=O)N1CCCC1c1ccc(C(=O)NCc2ccoc2)s1 (stereo unspecified),1.68%
16,COCCN1CCN(Cc2ccncc2)[C@H]2CS(=O)(=O)C[C@H]21,-10.2%
17,c1cnc2c(C3CCN(Cc4ccsc4)CC3)n[nH]c2n1,1.34%
18,CCCN(C(=O)c1ccccn1)c1nc2c(s1)CCc1c-2cnn1C,6.23%
19,CC1CN(C)CCN1C(=O)c1ccn(-c2ccccc2)n1 (stereo unspecified),0.533%
20,O=C(COCC(F)(F)F)NS(=O)(=O)c1ccc2c(c1)OCCCO2,-6.8%
21,CCN(Cc1ccccc1)C(=O)CN1CCCC(Cn2cncn2)C1 (stereo unspecified),0.421%
22,Cc1nc(CN(C)C2CCN(CC3CCCCC3)C2)no1 (stereo unspecified),-7.49%
23,CNC(=O)COc1ccccc1CNC1CCc2ncnn2C1 (stereo unspecified),-13.6%

row,SMILES,cytotoxicity at 10 µM
1,Cc1cnn(CC2CN(c3ncnc4ccccc34)CCO2)c1 (stereo unspecified),6.57%
2,CCn1ncc2c1CCCC2NCC1=Cc2ccccc2OC1 (stereo unspecified),-4.31%
3,CN1CCCc2cc(CNC(=O)c3ccncc3)ccc21,7.03%
4,Fc1ccc(F)c(CN2CCC(c3cc4ncccc4cn3)CC2)c1,-5.14%
5,COCC1CC2(CCN(c3ccccn3)CC2)CN1C(C)C (stereo unspecified),-110%
6,c1csc(CN2CCO[C@@H]3CN(C4CCOCC4)C[C@@H]3C2)c1,-157%
7,Cc1ccsc1CN1C[C@@H]2COC[C@]2(CNC(=O)c2ccco2)C1,-95.5%
8,C1CCC(CN2Cc3nnn(CC4CC4)c3C(COCC3CC3)C2)C1 (stereo unspecified),19.7%
9,CC1N(C)C(=O)COC12CCN(Cc1ccsc1)CC2 (stereo unspecified),-5.24%
10,Cc1csc(CN2CCC[C@]3(C[C@@H](Oc4ccccn4)CO3)C2)n1,-141%
11,COc1c(CNCc2ccc(C(=O)N3CCCC3)cc2)c(C)nn1C,-3.23%
12,Cc1ccc(C(=O)N2CCC3(CCN3Cc3ccc(F)cc3)C2)cn1 (stereo unspecified),-116%
13,Cn1cnc2c1C(COCC1CC1)CN(Cc1ccc3c(c1)OCO3)C2 (stereo unspecified),-12%
14,COc1ccccc1CN1CC[C@H]2C[C@H](C(=O)N3CCCC3)O[C@H]2C1,-2.24%
15,Cn1ccnc1C(=O)N[C@@H]1CN(CC2CCOCC2)[C@@H]2CCCO[C@@H]21,-97.8%
16,CN(C)C(=O)CC1CC2(CCN(Cc3ccsc3)CC2)c2ccccc21 (stereo unspecified),1.13%
17,O=C1C[C@H]2[C@@H](CCN2C(=O)Cc2ccsc2)N1Cc1cccnc1,-0.331%
18,c1ccc(CNCC2Cn3nnc(-c4ccncc4)c3CO2)nc1 (stereo unspecified),-1.99%
19,COc1no[n+]([O-])c1-c1ccccc1,8.2%

# Reference: ChEMBL document CHEMBL4513216, “Probing the Open Global Health Chemical Diversity Library for Multistage-Active Starting Points for Next-Generation Antimalarials” (ACS Infect Dis, 2020)
